Experimental data from different studies.
Each line is one published result; the experiments were not run side by side.
Target: Serine/threonine-protein kinase BRSK1 (BRSK1, Homo sapiens, UniProt Q8TDC3)
One construct used (Q8TDC3 1-778): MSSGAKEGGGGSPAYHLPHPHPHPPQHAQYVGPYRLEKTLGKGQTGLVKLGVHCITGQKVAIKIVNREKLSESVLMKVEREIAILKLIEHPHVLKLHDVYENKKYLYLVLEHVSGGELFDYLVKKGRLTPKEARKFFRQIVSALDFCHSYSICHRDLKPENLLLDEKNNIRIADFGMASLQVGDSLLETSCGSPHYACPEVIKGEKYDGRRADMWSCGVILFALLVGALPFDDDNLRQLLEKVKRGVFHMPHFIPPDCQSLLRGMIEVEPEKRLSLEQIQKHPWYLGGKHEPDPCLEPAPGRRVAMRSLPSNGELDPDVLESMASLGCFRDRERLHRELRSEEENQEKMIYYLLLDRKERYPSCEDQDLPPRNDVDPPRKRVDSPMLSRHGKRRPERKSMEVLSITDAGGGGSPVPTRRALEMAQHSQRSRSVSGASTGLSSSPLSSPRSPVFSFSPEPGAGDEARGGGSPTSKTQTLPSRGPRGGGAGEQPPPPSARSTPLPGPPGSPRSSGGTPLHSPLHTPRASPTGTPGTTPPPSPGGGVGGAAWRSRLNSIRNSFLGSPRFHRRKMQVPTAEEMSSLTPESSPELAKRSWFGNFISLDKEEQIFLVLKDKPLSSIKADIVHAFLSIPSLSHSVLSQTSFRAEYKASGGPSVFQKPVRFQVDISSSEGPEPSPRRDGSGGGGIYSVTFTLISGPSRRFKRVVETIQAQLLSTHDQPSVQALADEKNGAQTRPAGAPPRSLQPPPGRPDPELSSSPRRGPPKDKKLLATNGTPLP

O=c1[nH]c2ccccc2n1C1CCN(Cc2ccc(-c3[nH]c4cc5ncnc5cc4nc3-c3ccccc3)cc2)CC1 — remaining signal (cell-free assay; 0.5 µM): 98.3%
N#CC1(c2ccccn2)CCN(Cc2cc(C(=O)O)c(=O)n3ccccc23)CC1 — remaining binding (cell-free assay; competition with immobilised ligand; 1 µM): 100%
Cc1nn(C)cc1-c1nc2c(N3CCN(Cc4ccc(Cl)cc4)CC3)c(Cl)cnc2[nH]1 — remaining binding (binding; competition with immobilised ligand; 1 µM): 100%
Nc1ncc(-c2nc(N3CCOCC3)nc(N3CCOCC3)n2)c(C(F)F)n1 — remaining binding (binding; competition with immobilised ligand; 10 µM): 91%
Cn1cc(-c2cccc(N3CCc4c(sc5c4CC(C)(C)C5)C3=O)c2CO)cc(Nc2ccncn2)c1=O — inhibition (enzyme activity; inhibitor; 1 µM): 3%
Cn1cncc1[C@@](O)(COc1ccc(C#N)cc1-c1ccc(OC(F)(F)F)cc1)c1ccc(C#N)cc1 — remaining binding (cell-free assay; competition with immobilised ligand; 1 µM): 86%
COc1ncccc1-c1cnn2ccc(N3CCN(C(=O)OC(C)C)CC3)nc12 — remaining binding (binding; competition with immobilised ligand; 1 µM): 93%
Cn1cc(-c2cc(F)cc(N3CCn4c(cc5c4CCCC5)C3=O)c2CO)cc(Nc2ccc(N3CCN(C4COC4)CC3)cn2)c1=O — inhibition (enzyme activity; inhibitor; 0.1 µM): 12%
CC(C)(C)c1cc(C=C(C#N)C#N)cc(Br)c1O — remaining activity (enzyme activity; inhibitor; 0.5 µM): 94%
